Measured values as given in ChEMBL document CHEMBL1124588, “Synthesis and evaluation of N,N-di-n-propyltetrahydrobenz[f]indol-7-amine and related congeners as dopaminergic agonists” (J Med Chem, 1989).

Tests used:
[1] = target: D(2) dopamine receptor (Rattus norvegicus) (UniProt P61169); assay: Dopamine D2 agonistic activity (2 mg/kg) as percent change in prolactin level in reserpinized rats; format: functional, organism-based
Outline: (§1)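 Male Sprague-Dawley rats were given reserpine 15 mg/kg ip as an aqueous suspension 18 h before dosing. Compound in 10% ethanol was given ip; controls received saline. Rats were killed 1 h later and blood was allowed to clot. Serum prolactin was measured by NIAMD radioimmunoassay as ng NIAMD-prolactin-PR-1/mL and expressed as percent change versus control.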

[2] = target: D(2) dopamine receptor (Rattus norvegicus) (UniProt P61169); assay: Dopamine D2 agonistic activity (2 mg/kg) as plasma prolactin level in reserpinized rats; format: functional, organism-based; outline: as §1
[3] = target: D(2) dopamine receptor (Rattus norvegicus) (UniProt P61169); settings: Plasma

Chain of D(2) dopamine receptor (Rattus norvegicus) (P61169 whole entry): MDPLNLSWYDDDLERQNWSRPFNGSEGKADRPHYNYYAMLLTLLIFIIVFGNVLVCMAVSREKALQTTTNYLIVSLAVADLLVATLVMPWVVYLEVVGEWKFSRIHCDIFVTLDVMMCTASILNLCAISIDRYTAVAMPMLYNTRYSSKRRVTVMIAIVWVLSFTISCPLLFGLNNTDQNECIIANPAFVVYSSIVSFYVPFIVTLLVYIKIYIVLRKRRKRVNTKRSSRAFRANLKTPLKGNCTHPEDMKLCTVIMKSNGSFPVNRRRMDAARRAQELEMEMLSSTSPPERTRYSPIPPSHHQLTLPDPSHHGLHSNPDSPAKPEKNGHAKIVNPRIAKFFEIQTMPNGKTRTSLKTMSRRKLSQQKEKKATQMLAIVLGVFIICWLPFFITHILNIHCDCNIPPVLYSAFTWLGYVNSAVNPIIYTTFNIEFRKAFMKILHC

Structure (SMILES)	Change [1] [%]	PRL [2] [ng/mL]	PRL [3] [ng/mL]
CCCN(CCC)CCc1cccc(NC(=O)C(F)(F)F)c1	-21	36.8	
CCCN(CCC)CCc1ccc2cc[nH]c2c1	0	51.2	
CCCN(CCC)CCc1cccc2[nH]ccc12	-69	5	
CCCN(CCC)CCc1cccc(NS(C)(=O)=O)c1	-76	12.6	
CCCN(CCC)C1CCc2ccc(NS(C)(=O)=O)cc2C1 (configuration not stated)	-41	28.3	
CCCN(CCC)C1CCc2cc3cc[nH]c3cc2C1 (configuration not stated)	-37	30.6	
CCCN(CCC)CCc1cccc(NC(C)=O)c1	-19	36.9	
CCCN(CCC)C1CCc2ccc(NC(C)=O)cc2C1 (configuration not stated)	-19	38.9	
CCCN(CCC)C1CCc2ccc3[nH]ccc3c2C1 (configuration not stated)			3.8
